Compounds with a hit are over-represented: about 2.4% of the library has one in this group of screens.
VIM-2 inhibitor – blocks Pseudomonas aeruginosa VIM-2 metallo-beta-lactamase; purified VIM-2, nitrocefin hydrolysis, epi-absorbance fluorescence; inhibition, % at 5.6 µM; 0.89% of 290,000 active;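 active means inhibition above the mean of all tested compounds plus 3 SD, cutoff set per screening run, cut at about 7.5% in these data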;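 further: red hydrolysis product quenches plate fluorescence so inhibitors raise well fluorescence; 0% = enzyme with DMSO and 100% = DMSO without enzyme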
sPLA2-III inh – Blocks human group III sPLA2 activity; Q9NZ20; QFRET BODIPY PC-A2 liposome hydrolysis, fluorescence; inhibition, % at 12.2 µM; 0.56% of 370,000 active;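 active means inhibition above mean plus 3 SD of compounds lying within the high and low control bounds, cut at about 19% in these data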;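 further: 0% = median of test compound wells and 100% = no enzyme DMSO wells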
Target sequence (Q9NZ20 whole entry, looked up): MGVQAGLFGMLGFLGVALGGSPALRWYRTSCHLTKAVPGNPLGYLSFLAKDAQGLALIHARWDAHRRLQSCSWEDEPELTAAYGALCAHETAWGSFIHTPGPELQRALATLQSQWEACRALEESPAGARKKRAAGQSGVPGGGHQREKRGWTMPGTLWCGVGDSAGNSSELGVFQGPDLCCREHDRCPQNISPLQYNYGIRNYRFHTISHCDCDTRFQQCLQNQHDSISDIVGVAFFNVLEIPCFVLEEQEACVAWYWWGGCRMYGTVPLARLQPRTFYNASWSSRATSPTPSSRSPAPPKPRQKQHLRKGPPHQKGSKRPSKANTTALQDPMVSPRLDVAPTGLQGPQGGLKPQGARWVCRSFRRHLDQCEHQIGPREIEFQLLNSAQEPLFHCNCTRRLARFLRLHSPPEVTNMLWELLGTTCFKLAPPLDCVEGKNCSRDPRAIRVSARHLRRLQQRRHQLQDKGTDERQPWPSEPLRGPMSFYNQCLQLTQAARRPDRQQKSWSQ
IMP-1 inh-1 – inhibitors of Pseudomonas aeruginosa IMP-1 metallo-beta-lactamase; 0.45% of 290,000 active; inhibition, % at 5.6 µM; purified IMP-1, nitrocefin hydrolysis, epi-absorbance fluorescence;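 active means inhibition above the mean plus 3 SD of all compounds in the same screening run, cut at about 4.5% in these data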;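 further: 0% = IMP-1 with DMSO and 100% = DMSO wells lacking enzyme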
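assay system = purified recombinant IMP-1 metallo-beta-lactamase enzyme | schedule = 15 min preincubation plus 25 min reaction at 25 °C | signal = Epi-absorbance fluorescence, 480 nm excitation, 530 nm emission | read-out basis = percent inhibition from optical density relative to buffer-blank wells | controls = IMP-1 with DMSO as 0%, enzyme-free DMSO as 100%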
PfM18AAP inh-1 – PfM18AAP enzyme inhibition. recombinant PfM18AAP, H-Glu-NHMec fluorogenic cleavage. inhibition, % at 7.35 µM. 1.2% of 290,000 active;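 active means inhibition above the campaign mean inhibition over all tested compounds plus 3 SD, cut at about 28% in these data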;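 further: 0% = plate median of test compound wells and 100% = 2 mM ZnCl2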
IMP-1 inh-2 – selectivity counter-screen for VIM-2 inhibitors: IMP-1 metallo-beta-lactamase inhibitors; purified IMP-1, nitrocefin hydrolysis, epi-absorbance fluorescence; shares compounds with VIM-2 inhibitor; 1,300 tested, under 10 active; AID 1856; inhibition, % at 5.6 µM; call rule not given here;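 further: 0% = enzyme with vehicle and 100% = vehicle without enzyme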
VIM-2 FRET inh – counter-screen for VIM-2 inhibitors: epi-absorbance artifacts via FRET; shares compounds with VIM-2 inhibitor; purified VIM-2, CCF2 FRET substrate hydrolysis; inhibition, % at 5.6 µM; 23% of 1,300 active; AID 1857;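 active means inhibition above the mean of all tested compounds plus 3 SD, cut at about 19% in these data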;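 further: 0% = VIM-2 plus DMSO and 100% = no enzyme wells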
TEM-1 counter-1 – blocks E. coli TEM-1 beta-lactamase in VIM-2 selectivity screen | inhibition, % at 5.6 µM | Purified TEM-1, nitrocefin hydrolysis, epi-absorbance fluorescence | AID 1866 | 3% of 1,300 active | shares compounds with VIM-2 inhibitor;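 active means inhibition above that campaign's mean inhibition plus 3 SD, cut at about 0.46% in these data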;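 further: 0% = TEM-1 with DMSO and 100% = TEM-1 with 100 µM potassium clavulanate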
VIM-2 confirm 2 – confirmation of P. aeruginosa VIM-2 metallo-beta-lactamase inhibitors. 96% of 1,300 active. shares compounds with VIM-2 inhibitor. purified VIM-2, nitrocefin hydrolysis, epi-absorbance. inhibition, % at 5.6 µM. AID 2187;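 active means inhibition of the VIM-2 beta-lactamase enzyme above about 11% from the earlier first-round screen, limit read from the data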;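 further: 0% = VIM-2 with DMSO and 100% = buffer wells without enzyme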
VIM-2 confirm – VIM-2 inhibition, confirmation assay; shares compounds with IMP-1 inh-1; AID 1860; inhibition, % at 5.6 µM; purified VIM-2 enzyme, nitrocefin absorbance; 73% of 200 active; in the data active means inhibition above about 8%;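 further: 0% = enzyme with vehicle and 100% = no enzyme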
TEM-1 counter-2 – blocks E. coli TEM-1 beta-lactamase, VIM-2 IMP-1 counter-screen | shares compounds with IMP-1 inh-1 | nitrocefin absorbance inhibition | 50% of 200 active | inhibition, % at 5.6 µM; in the data active means inhibition above about 0.66%
IMP-1 confirm – confirmation of P. aeruginosa IMP-1 metallo-beta-lactamase inhibitors. 60% of 200 active. shares compounds with IMP-1 inh-1. purified IMP-1 enzyme, absorbance substrate hydrolysis. inhibition, % at 5.6 µM; in the data active means inhibition above about 4.9%;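 further: 0% = enzyme with vehicle and 100% = vehicle without enzyme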
PfM18AAP inh-2 – PfM18AAP inhibition, confirmation. shares compounds with PfM18AAP inh-1. recombinant PfM18AAP, H-Glu-NHMec fluorogenic cleavage. inhibition, % at 7.35 µM. 28% of 2,400 active. AID 2170;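 active means mean inhibition over replicate wells above the hit cutoff set for the earlier primary screen, cut at about 29% in these data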;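 further: 0% = median of test compound wells and 100% = 2 mM ZnCl2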
CTSL1 counter – counter-screen for PFM18AAP inhibitors: confirmation of human cathepsin L inhibitors; 2,400 tested, under 10 active; AID 2178; purified cathepsin L1, Z-Leu-Arg-MCA fluorescence; inhibition, % at 5.96 µM; shares compounds with PfM18AAP inh-1;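 active means average inhibition across replicates above the hit cutoff set in the earlier primary screen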;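 further: 0% = median of test compound wells and 100% = Z-Phe-Ala-diazomethylketone 1 µM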
sPLA2 confirm – human GIII-sPLA2 inhibition, confirmation. 34% of 2,000 active. inhibition, % at 12.2 µM. recombinant hGIII-sPLA2, BODIPY PC-A2 QFRET fluorescence. shares compounds with sPLA2-III inh;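 active means mean inhibition across triplicates above the hit cutoff set in the earlier primary screen, cut at about 19% in these data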;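 further: 0% = enzyme with DMSO and 100% = DMSO wells lacking enzyme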
535nm interf – optically interferes with 535nm fluorescence in sPLA2 counter-screen; shares compounds with sPLA2-III inh; BODIPY FL product fluorescence interference, QFRET; inhibition, % at 12.2 µM; 8.5% of 2,000 active; AID 743282;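 active means average inhibition above the solvent-only control mean plus 3 SD, cut at about 6% in these data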;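 further: 0% = DMSO with substrate plus product and 100% = DMSO with substrate alone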
Active calls of the source: *; · = not tested or not shown.

SMILES	VIM-2 inhibitor	sPLA2-III inh	IMP-1 inh-1	PfM18AAP inh-1	IMP-1 inh-2	VIM-2 FRET inh	TEM-1 counter-1	VIM-2 confirm 2	sPLA2 confirm	535nm interf	others
CCCc1n[nH]c(=S)n1Cc1ccco1	16.6*	21.7*	-5.1	13.4	-2.0	40.2*	-5.1	24.5*	10.7	-3.5
COC(=O)c1ccc(C2NC(=O)c3c(sc(C)c3C)N2)cc1 (centres undefined)	-2.3	-10.3	-0.8	2.6	·	·	·	·	·	·
O=C(CSc1nc2nc(-c3cccs3)cc(C(F)(F)F)c2c(=O)[nH]1)C(F)(F)F	21.6*	-9.3	4.9*	10.7	·	·	·	·	·	·	VIM-2 confirm=26.4*;TEM-1 counter-2=-2.8;IMP-1 confirm=2.8
CCOC(=O)c1c(NC(=S)Nc2ccc(Cl)cc2)sc(C)c1C	-0.5	1.6	-7.0	0.3	·	·	·	·	·	·
O=c1c(-c2n[nH]c(=S)n2-c2ccccc2)cccn1Cc1cccc(Cl)c1	25.3*	21.6*	-3.5	14.1	-3.4	47.9*	-9.3	31.0*	21.6*	-0.5
CCOC(=O)c1cnc2ccc(OC)cc2c1NCc1ccccc1	-0.7	1.3	0.5	0.8	·	·	·	·	·	·
COc1cc2oc3ccccc3c(=O)c2cc1OC	14.2*	·	-2.4	5.9	-2.5	-0.4	-3.5	18.3*	·	·
O=c1c2ccccc2cnn1Cc1n[nH]c(=S)n1C1CC2CCC1C2 (centres undefined)	15.0*	26.1*	-3.6	5.3	-2.7	37.8*	-6.5	21.1*	21.3*	0.1
C/C(=N\NC(=O)c1ccc2c(c1)OCO2)c1cccnc1	-3.9	1.9	-2.9	1.2	·	·	·	·	·	·
CN1C(=O)/C(=C\c2ccc(N(C)C)cc2)OC1=S	8.0*	-11.1	9.5*	6.9	·	·	·	·	·	·	VIM-2 confirm=8.3*;TEM-1 counter-2=18.1*;IMP-1 confirm=6.1*
CCCCOCCCNC(=O)C[C@H]1C[C@@]2(C(=O)OC)C(=C[C@H](C(C)C)O[C@@H]2C2CC2)N(CCc2ccc(OC)c(OC)c2)C1=O	·	-16.0	·	·	·	·	·	·	·	·
CCCCc1n[nH]c(=S)n1Cc1ccc(Cl)cc1	15.4*	19.6*	-3.1	10.8	-3.0	24.6*	-5.8	17.7*	25.8*	-1.2
C[C@@H]1CN([C@@H](C)CO)C(=O)CCCn2nncc2CO[C@H]1CN(C)C(=O)Nc1ccccc1C(F)(F)F	·	3.6	·	·	·	·	·	·	·	·
COc1ccc(Cl)cc1CNC[C@H]1O[C@@H](n2ccc(N)nc2=O)[C@H](O)[C@@H]1O	·	9.8	·	·	·	·	·	·	·	·
O=[N+]([O-])c1ccc(-c2ccc(/C=N/n3cnnc3)o2)c(Br)c1	44.6*	4.6	-3.1	50.9*	-2.2	7.4	-2.5	57.2*	·	·	PfM18AAP inh-2=-10.2;CTSL1 counter=4.0
Cc1nnc(NC(=O)CSc2nnc(-c3ccco3)n2C(C)C)s1	-0.3	8.0	2.5	-7.3	·	·	·	·	·	·
COC(=O)c1c(C)cc(C)n2c1nc1ccccc12	14.5*	22.3*	-4.3	-2.3	-3.5	-10.2	-4.5	28.0*	6.1	-6.4
COc1ccc(/C(C)=N/NC(=O)c2nnn(-c3nonc3N)c2-c2ccccc2)cc1	11.6*	-9.7	18.6*	0.5	·	·	·	·	·	·	VIM-2 confirm=14.9*;TEM-1 counter-2=-1.8;IMP-1 confirm=17.8*
COc1ccc(/C=N/Nc2nc(-c3cccnc3)nc3ccccc23)cc1OC	4.7	-7.1	-1.3	9.3	·	·	·	·	·	·
S=c1[nH]nc(-c2cccs2)n1Cc1ccccc1	42.9*	20.0*	-2.2	26.5	-1.6	66.9*	-8.6	51.1*	20.8*	2.6
Cc1cc(OCC(=O)NCc2cccnc2)c2c(C)c(C)c(=O)oc2c1	21.7*	4.1	-3.6	0.6	-3.0	-1.8	-6.8	31.0*	·	·
COc1cc(-c2noc(C)c2-c2ccc(N(C)C)nc2)cc(OC)c1OC	-0.6	3.8	-3.7	8.2	·	·	·	·	·	·
O=Cc1cn(-c2ccccc2)nc1-c1ccc(F)cc1	-2.2	0.6	-1.2	-0.8	·	·	·	·	·	·
